Bioassay records: PubChem, The Scripps Research Institute Molecular Screening Center
TAAR1 agonist: human TAAR1 agonists, primary screen, Fluo-8 calcium fluorescence, CHO RD-HGA16 cells | Trace amine-associated receptor 1 (Homo sapiens), Q96RJ0 | actives 0.99% (n = 360,000) | activation, % at 3 µM | vehicle wells 0%, saturating PEA agonist 100%;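 active means activation above the mean activation of all test compounds in the run plus 3 SD, cut at about 38% in these data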
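test system = CHO RD-HGA16 cells carrying human TAAR1 plus Gα16 | schedule = 17-24 h seeding, 75 min 37 °C dye, 30 min RT | compound dosing = 3 µM single concentration | control set = DMSO and PEA EC100 | replicates = n 1 | signal = Fluo-8 fluorescence, 5 s baseline then 140 s kinetic read | measure = percent activation vs PEA EC100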
OX1R antag-1: OX1R (HCRTR1) antagonists, primary screen, fluorescence, CHO/OX1R cells, Fluo-8 calcium, orexin A | AID 434989, 2010 | Fluo-8 calcium fluorescence | actives 0.43% (n = 330,000) | Orexin/Hypocretin receptor type 1 (Homo sapiens), O43613 | inhibition, % at 5 µM;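 active means inhibition above its plate's threshold, mean inhibition of all tested compounds on the plate plus 3 SD, cut at about 37% in these data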;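 further: 0% = orexin A challenge wells and 100% = SB-334867-A antagonist wells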
GPR7 antagonist: GPR7 receptor antagonists, primary screen, cell-based, fluorescence, single concentration. GPR7-expressing cells, fluorescence antagonist assay. actives 1.1% (n = 290,000). inhibition, % at 4.4 µM; in the data active means inhibition above about 16%, passing the limit was not always enough;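 further: cells stimulated with the agonist NPW; 0% = agonist with vehicle and 100% = vehicle without agonist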
Target sequence (P48145 whole entry, looked up): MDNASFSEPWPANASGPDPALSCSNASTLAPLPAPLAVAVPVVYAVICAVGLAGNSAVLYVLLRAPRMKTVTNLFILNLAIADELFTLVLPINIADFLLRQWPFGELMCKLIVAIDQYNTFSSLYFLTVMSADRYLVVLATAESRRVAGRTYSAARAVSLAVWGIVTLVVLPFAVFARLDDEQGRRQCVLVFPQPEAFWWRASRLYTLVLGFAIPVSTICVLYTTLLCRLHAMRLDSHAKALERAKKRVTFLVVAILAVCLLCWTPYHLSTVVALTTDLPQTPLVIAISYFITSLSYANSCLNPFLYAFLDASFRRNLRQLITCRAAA
TAAR1 antag: human TAAR1 antagonists, primary screen, Fluo-8 calcium fluorescence, CHO RD-HGA16 cells. Trace amine-associated receptor 1 (Homo sapiens), Q96RJ0. antagonist. inhibition, % at 3 µM. actives 1.5% (n = 360,000). AID 624466, 2012;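 active means inhibition above a per-plate cutoff, the mean inhibition of test compounds on that plate plus 3 SD, cut at about 49% in these data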;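 further: 0% = DMSO plus EC80 beta-PEA response and 100% = DMSO alone without agonist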
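Assay system: RD-HGA16 CHO cells with stable hTAAR1 and Gα16 / Reagent: EC80 β-phenethylamine stimulus / Doses: 3 µM, single point / Timing: dye loading 75 min at 37 °C, then 30 min room temperature / Measured by: Fluo-8 intracellular calcium dye fluorescence, real-time kinetic reads / Controls: vehicle wells and EC80 agonist wells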
CHO parental Ca: ATP-evoked calcium signal inhibitors, parental CHO, primary screen, counter-screen for OX1R antagonist project, cell-based, fluorescence, Fluo-8 calcium dye; actives 0.63% (n = 330,000); parental CHO-K1, ATP-induced calcium, Fluo-8 fluorescence; inhibition, % at 5.6 µM;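 active means inhibition above that plate's mean sample inhibition plus 3 SD, cut at about 26% in these data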;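 further: 0% = ATP-challenged DMSO wells and 100% = DMSO wells without ATP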
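material = parental CHO cells | also added = ATP as calcium-mobilizing challenge | dosing = single point at 5.6 µM | detection = intracellular calcium via Fluo-8 no-wash fluorescent dye | read-out = % inhibition | benchmarks = low control ATP plus DMSO, high control DMSO only | repeats = one well per compound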
OX1R antag-2: antagonists of human orexin 1 receptor (OX1R); Orexin/Hypocretin receptor type 1 (Homo sapiens), O43613; actives 1.8% (n = 330,000); OX1R-expressing cells, FRET antagonist read-out; inhibition, % at 6.6 µM; in the data active means inhibition mostly above about 38%, no sharp cut-off; inactive means mostly below about 40%;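 further: 0% = agonist challenge alone and 100% = reference antagonist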
TAAR1 nonsel count: nonselective antagonists in TAAR1 counter-screen cells, counter-screen for hTAAR1 antagonist project, cell-based, fluorescence, calcium. shares compounds with TAAR1 antag. actives 77% (n = 2,400). counterscreen cell line, antagonist mode. inhibition, % at 3 µM; in the data active means inhibition above about 22%;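 further: CHO-Ga16 host cells stimulated with ATP at an EC80 level; 0% = agonist EC80 plus vehicle and 100% = vehicle without agonist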
TAAR1 antag conf: human TAAR1 antagonists, retest of hits, confirmation, cell-based, fluorescence | actives 40% (n = 2,400) | inhibition, % at 3 µM | shares compounds with TAAR1 antag | TAAR1-expressing cells, fluorescence antagonist read-out | AID 651785, 2012; in the data active means inhibition above about 49%;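 further: CHO-Ga16 host cells challenged with agonist PEA near its EC80; 0% = agonist at EC80 plus vehicle and 100% = vehicle with no agonist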
Ga16 nonsel ag: calcium activation in Ga16-expressing cells, counter-screen for TAAR1 antagonist project, cell-based, fluorescence; shares compounds with TAAR1 antag; activation, % at 3 µM; actives 18% (n = 2,400); agonist counterscreen; in the data active means activation above about 12%;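 further: 0% = vehicle wells and 100% = saturating stimulus response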
TAAR1 ag counter: TAAR1 activation by candidate antagonists – cell-based, fluorescence, counter-screen for TAAR1 antagonist project; shares compounds with TAAR1 antag; hTAAR1 cell line, agonist mode; activation, % at 3 µM; actives 2% (n = 2,400); AID 651955, 2012; in the data active means activation above about 37%;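 further: CHO cells stably expressing TAAR1 with calcium dye readout; 0% = DMSO vehicle and 100% = full agonist response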
Numbers without * were called inactive; nt = no result given. Hits are enriched below; roughly 4.6% of the tested compounds scored in any of these assays.

SMILES | TAAR1 agonist | OX1R antag-1 | GPR7 antagonist | TAAR1 antag | CHO parental Ca | OX1R antag-2 | TAAR1 nonsel count | TAAR1 antag conf | Ga16 nonsel ag | TAAR1 ag counter
O=C(Nc1nccs1)c1cn(-c2ccccc2)nc1-c1ccccc1 | 7 | -24 | 19* | 72* | -18 | 44 | 12 | 38 | 3 | 2
CCc1nc(Nc2ccc(F)cc2)c2oc3ccccc3c2n1 | 8 | -46 | -25 | 8 | -33 | 0 | nt | nt | nt | nt
Cc1ccc2ccccc2c1NC(=O)CNCc1ccccc1 | 6 | nt | nt | 32 | nt | nt | nt | nt | nt | nt
Cc1nc(-c2cccc(NC(=O)c3ccc(-n4cccn4)cc3)c2)cs1 | 28 | -13 | nt | 63* | -12 | 52* | 22* | 47 | 11 | 8
CCN1C(=O)[C@H]2[C@@H](c3ccc(C)cc3)N[C@]3(CCCN(Cc4cccn4C)C3=O)[C@H]2C1=O | 1 | nt | nt | 13 | nt | nt | nt | nt | nt | nt
O=C(Cc1ccc(Cl)cc1)Nc1cccc(-c2nnc(-c3ccco3)o2)c1 | 18 | -18 | 1 | 62* | -3 | 16 | 27* | 40 | 11 | 11
COc1ccc(C(=O)c2cnc3ccccc3c2-c2ccccc2)cc1 | 11 | -27 | -11 | 57* | -27 | 41 | 21 | 44 | 4 | 0
Cc1nn(C)cc1CN(C)C(=O)C1CCC(=O)N(CCc2cccc(F)c2)C1 (stereo not drawn) | 2 | nt | nt | -11 | nt | nt | nt | nt | nt | nt
COc1ccc(NC(=O)CN(C)C(=O)c2cc(-c3ccc(Cl)cc3)nc3ccccc23)cc1 | 8 | -23 | nt | 67* | -20 | 21 | 30* | 42 | 9 | 6
O=C(COc1ccc2ccccc2c1)Nc1cccnc1Cl | 0 | -34 | -10 | -4 | -27 | 12 | nt | nt | nt | nt
COc1ccc(Cc2nnc(NC(=O)Cc3cccs3)s2)cc1OC | -1 | -20 | -12 | 57* | -18 | 22 | 7 | 2 | 0 | 8
Cc1ccc(C(=O)Nc2ccc(S(=O)(=O)NCc3ccco3)cc2)cc1 | 7 | 7 | 7 | -12 | -1 | 11 | nt | nt | nt | nt
COC(=O)C1=C(C)N(Cc2cccc(C(F)(F)F)c2)C(=NCc2cccc(C(F)(F)F)c2)NC1c1ccc(Cl)cc1 (stereo not drawn) | 11 | nt | nt | 6 | nt | nt | nt | nt | nt | nt
CCOc1ccc(NC(=O)Nc2cc(-c3ccccc3)sc2C(=O)OC)cc1 | 0 | -32 | 8 | 2 | -25 | 24 | nt | nt | nt | nt
Cn1cnc(S(=O)(=O)N2CCCCC2c2cc(C(=O)Nc3ccc(F)c(Cl)c3)no2)c1 (stereo not drawn) | 4 | nt | nt | 18 | nt | nt | nt | nt | nt | nt
COc1ccccc1C(=O)Oc1ccc2ccc(=O)oc2c1 | 0 | -19 | -9 | -7 | -12 | 14 | nt | nt | nt | nt
Cc1cc2c(nc1C)CCCN2S(=O)(=O)c1ccc(F)cc1 | -1 | nt | nt | 1 | nt | nt | nt | nt | nt | nt
COCCN(Cc1ccccc1)C(=S)Nc1ccc(OC(F)F)cc1 | -2 | -9 | -1 | 8 | -10 | 16 | nt | nt | nt | nt
Cc1ccc(C(=O)N2CCC2(C)C(=O)NC(C)C)cc1 (stereo not drawn) | 1 | nt | nt | -4 | nt | nt | nt | nt | nt | nt
Cc1cccc(C)c1-c1ccc(CN2C(CC(C)C)C(=O)N(Cc3cn(CCO)nn3)CCS2(=O)=O)cc1 (stereo not drawn) | 34 | nt | nt | 90* | nt | nt | 53* | 67* | 21* | 19
